From ChEMBL document CHEMBL3351723, “New derivatives of lupane triterpenoids disturb breast cancer mitochondria and induce cell death” (Bioorg Med Chem, 2014)
Calls of active or inactive are those of the source. No cut-off for these calls is given here.

Tests used:
BJ = experiment: Cytotoxicity against human BJ cells at 0.125 to 2 ug/ml after 1 to 5 days by sulforhodamine B assay; assay type: cell-based
Summary of the method: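 Non-tumor cells seeded at 2×10^4 cells/ml and treated 24 h after seeding, in high-glucose DMEM with pyruvate, 10% FBS and penicillin-streptomycin, 37°C, 5% CO2. Compound exposure 0.125–2 μg/ml for 1, 3 and 5 days, with vehicle controls. Cells fixed and stained with sulforhodamine B for total cell mass. Data given as % of untreated control at each time point; five independent experiments.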

MDA-MB-231 = experiment: Cytotoxicity against human MDA-MB-231 cells at 0.125 to 2 ug/ml after 1 to 5 days by sulforhodamine B assay in presence of taxol; assay type: functional, cell-based
Hs-578T [1] = experiment: Cytotoxicity against human Hs578T cells at 0.125 to 2 ug/ml after 1 to 5 days by sulforhodamine B assay in presence of taxol; assay type: functional, cell-based
MCF7 [2] = experiment: Cytotoxicity against human MCF7 cells at 0.125 to 2 ug/ml after 1 to 5 days by sulforhodamine B assay in presence of taxol; assay type: functional, cell-based
[3] = Cell cycle arrest against human Hs578T cells assessed as decrease in cells at S phase at 0.5 ug/ml after 24 to 48 hrs by propidium iodide staining based flow cytometry; assay type: functional; settings: Hs-578T
Summary of the method: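 Log-phase Hs578T cells exposed 24 and 48 h to 0.5 μg/ml. Adherent plus floating cells fixed in cold 70% ethanol, kept overnight at -20°C, washed into PBS-T (132 mM NaCl, 4 mM KCl, 1.2 mM NaH2PO4, 0.1% Tween). Treated with 20 μg/ml RNase for 45 min at 37°C, then propidium iodide for 30 min at 37°C. Phase percentages read by flow cytometry. Mean ± SEM, 5 experiments.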

Hs-578T [4] = experiment: Induction of apoptosis in human Hs578T cells assessed as increase in p53 protein at 1 ug/ml after 24 hrs by Western blot analysis; assay type: functional, cell-based
Summary of the method: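 About 1.0×10^6 attached and floating HS578T cells, treated 24 h at 1 μg/ml, were lysed in HEPES/sucrose buffer with DTT, PMSF and protease inhibitors. Extracts were stored at -80°C, then p53 and cyclophilin D were semi-quantified by Western blot. Six experiments, mean ± SEM.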

Hs-578T [5] = experiment: Effect on Bcl2 protein level in human Hs578T cells at 1 ug/ml after 24 hrs by Western blot analysis; assay type: functional, cell-based
[6] = Induction of apoptosis in human Hs578T cells assessed as distribution of mitochondrial polarization and morphology at 0.25 ug/ml after 6 hrs by confocal microscopy; assay type: functional, cell-based; settings: Hs-578T
Summary of the method: (§1)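 Cells were seeded on glass coverslips and left to attach for 24 h. They were then exposed to vehicle or 0.25 μg/ml compound for 6 h. For the last 30 min they were loaded with 100 nM TMRM in saline buffer with 15 mM glucose, and the probe was kept present during imaging. Mitochondrial polarization and morphology were imaged by fluorescence microscopy, and the TMRM fluorescence standard deviation was quantified. Four independent preparations, mean ± SEM.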

[7] = Induction of apoptosis in human Hs578Bst cells assessed as distribution of mitochondrial polarization and morphology at 0.25 ug/ml after 6 hrs by confocal microscopy; assay type: functional, cell-based; summary of the method: as §1
MCF7 [8] = experiment: Cytotoxicity against human MCF7 cells assessed as reduction in cell number in glucose-free, galactose/glutamine medium after 3 to 5 days; assay type: functional, cell-based
Summary of the method: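 Cells grown in glucose-free DMEM with galactose (1.8 g/L), L-glutamine (0.584 g/L), pyruvate and 10% FBS, forcing ATP from oxidative phosphorylation. Exposed to a dose range for 1, 3 and 5 days. Cell number read by sulforhodamine B and expressed as % of control. Mean ± SEM, 5 experiments.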

Liver microsome [9] = experiment: Reduction in ADP-induced mitochondrial transmembrane electropotential in Wistar Han rat liver mitochondria energized with succinate at >0.7 ug/mg of protein; assay type: functional
Liver microsome [10] = experiment: Induction of mitochondrial function disruption in Wistar Han rat liver mitochondria energized with succinate assessed as State-3 level per mg of protein measured at 0.133 ug/mg of protein (reference value: 130.8 +/- 24.1 nmol/mg protein/min); assay type: functional
Liver microsome [11] = experiment: Induction of mitochondrial function disruption in Wistar Han rat liver mitochondria energized with succinate assessed as State-3 level per mg of protein measured at 0.333 ug/mg of protein (reference value: 130.8 +/- 24.1 nmol/mg protein/min); assay type: functional
Liver microsome [12] = experiment: Induction of mitochondrial function disruption in Wistar Han rat liver mitochondria energized with succinate assessed as State-3 level per mg of protein measured at 1.333 ug/mg of protein (reference value: 130.8 +/- 24.1 nmol/mg protein/min); assay type: functional
Liver microsome [13] = experiment: Induction of mitochondrial function disruption in Wistar Han rat liver mitochondria energized with succinate assessed as State-4 level per mg of protein measured at 0.067 ug/mg of protein (reference value: 33.5 +/- 7.5 nmol/mg protein/min); assay type: functional
Liver microsome [14] = experiment: Induction of mitochondrial function disruption in Wistar Han rat liver mitochondria energized with succinate assessed as adenosine diphosphate/O ratio measured at 0.067 ug/mg of protein (reference value: 2.3 +/- 0.2 no_unit); assay type: functional
Liver microsome [15] = experiment: Induction of mitochondrial function disruption in Wistar Han rat liver mitochondria energized with succinate assessed as adenosine diphosphate/O ratio measured at 0.133 ug/mg of protein (reference value: 2.3 +/- 0.2 no_unit); assay type: functional
Liver microsome [16] = experiment: Induction of mitochondrial function disruption in Wistar Han rat liver mitochondria energized with succinate assessed as adenosine diphosphate/O ratio measured at 0.333 ug/mg of protein (reference value: 2.3 +/- 0.2 no_unit); assay type: functional
[17] = Induction of mitochondrial function disruption in Wistar Han rat liver mitochondria energized with succinate assessed as adenosine diphosphate/O ratio measured at 0.667 ug/mg of protein (reference value: 2.3 +/- 0.2 no_unit); assay type: functional
Liver microsome [18] = experiment: Induction of mitochondrial function disruption in Wistar Han rat liver mitochondria energized with succinate assessed as respiratory control ratio measured at 0.333 ug/mg of protein (reference value: 4.1 +/- 0.5 no_unit); assay type: functional
Hs-578T [19] = experiment: Cytotoxicity against human Hs578T cells at 0.125 to 2 ug/ml after 1 to 5 days by sulforhodamine B assay; assay type: functional, cell-based
Summary of the method: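 Sulforhodamine B growth assay in high-glucose DMEM with 10% FBS. Cancer cells seeded at 1×10^4 cells/ml; compound (0.125–2 μg/ml) added 24 h after seeding and left for 1, 3 or 5 days. Cells fixed, total mass stained. Expressed as % of untreated cells at the same time point. Mean ± SEM, five independent experiments.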

Liver microsome [20] = experiment: Effect on mitochondrial transmembrane potential in Wistar Han rat liver mitochondria energized with succinate assessed as ADP depolarization at 0.133 ug/mg of protein (reference value: 34.6 +/- 1.9 mV); assay type: functional

SMILES | Activity (BJ) | inhibition (MDA-MB-231) | inhibition (Hs-578T [1]) | inhibition (MCF7 [2]) | inhibition [3] | Activity (Hs-578T [4]) | Activity (Hs-578T [5]) | Activity [6] | Activity [7] | inhibition (MCF7 [8]) | inhibition (Liver microsome [9]) | Activity (Liver microsome [10]) [nmol/min] | Activity (Liver microsome [11]) [nmol/min] | Activity (Liver microsome [12]) [nmol/min] | Activity (Liver microsome [13]) [nmol/min] | Ratio (Liver microsome [14]) | Ratio (Liver microsome [15]) | Ratio (Liver microsome [16]) | Ratio [17] | Ratio (Liver microsome [18]) | further results
C=C(C)[C@@H]1CC[C@]2(COC(=O)C[n+]3ccc(N(C)C)cc3)CC[C@]3(C)[C@H](CC[C@@H]4[C@@]5(C)CC[C@H](OC(=O)C[n+]6ccc(N(C)C)cc6)C(C)(C)[C@@H]5CC[C@]43C)[C@@H]12.[Cl-].[Cl-] | Non-toxic | Active | Active | Active | Active | Active | inactive | Active | Active | Active | Active | 130 | 136 | 131 | 24.5 | 2.4 | 2.4 | 2.2 | 2.2 | 4.4 | 
C=C(C)[C@@H]1CC[C@]2(COC(=O)CC[n+]3ccc(N(C)C)cc3)CC[C@]3(C)[C@H](CC[C@@H]4[C@@]5(C)CC[C@H](OC(=O)CC[n+]6ccc(N(C)C)cc6)C(C)(C)[C@@H]5CC[C@]43C)[C@@H]12.[Cl-].[Cl-] | Toxic |  |  |  | Active | Active | inactive |  | inactive | Active |  | 111 | 121 | 112 | 29.4 | 1.8 | 1.7 | 1.8 | 1.6 | 4.1 | inhibition (Hs-578T [19]): Active
C=C(C)[C@@H]1CC[C@]2(COC(=O)C[N+](C)(C)C(C)C)CC[C@]3(C)[C@H](CC[C@@H]4[C@@]5(C)CC[C@H](OC(=O)C[N+](C)(C)C(C)C)C(C)(C)[C@@H]5CC[C@]43C)[C@@H]12.[Cl-].[Cl-] |  | Active | Active | Active | Active | Active | inactive | Active | Active | Active | Active | 121 | 121 | 107 | 27.5 | 3 | 3.1 | 2.9 | 2.6 | 4.2 | inhibition (Hs-578T [19]): Active; Activity (Liver microsome [20]): 30.3 mV
C=C(C)[C@@H]1CC[C@]2(COC(=O)C(CC)[n+]3ccc(N(C)C)cc3)CC[C@]3(C)[C@H](CC[C@@H]4[C@@]5(C)CC[C@H](OC(=O)C(CC)[n+]6ccc(N(C)C)cc6)C(C)(C)[C@@H]5CC[C@]43C)[C@@H]12 (some centres not stated) |  |  |  |  | Active | Active | inactive | Active | Active | Active |  | 131 | 132 | 119 | 24.1 | 1.6 | 1.6 | 1.6 | 1.6 | 3.2 | 
